Reference: ChEMBL document CHEMBL1121414, “Central nervous system activity of 7-substituted 1-azaphenoxathiin analogues and their oxidation products” (1980)

Tests used:
Rattus norvegicus = test: The compound was tested for antidepressant activity by its ability to inhibit muricidal intraperitoneally; format: functional; conditions: ip
Procedure, shortened: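 Male Long-Evans rats (200–300 g), groups of five, given test drug ip as a methylcellulose suspension at an initial screening dose of 10 or 20 mg/kg. Mice were presented to the rats 30 min after dosing.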

Mus musculus = organism: Mus musculus; test: The compound was tested for antidepressant activity by its ability to reverse tetrabenazine induced ptosis in mice, perorally; format: functional; conditions: po
Procedure, shortened: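 Male albino CFI mice (18–22 g), groups of five, dosed po with test drug in methylcellulose suspension (initial screening dose 30 mg/kg). Tetrabenazine methanesulfonate 30 mg/kg was given ip 30 min later, and palpebral opening was scored after 30 min.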

Row | SMILES | ED50 (Rattus norvegicus) | ED50 (Mus musculus)
1 | CN(C)CCCN1c2ccccc2CCc2ccccc21 [IMIPRAMINE] | 20 mg/kg | 2 mg/kg
2 | COc1ccc2c(c1)Oc1cccnc1S2(=O)=O | > 10 mg/kg | > 30 mg/kg
3 | O=[N+]([O-])c1ccc2c(c1)Oc1cccnc1S2(=O)=O | 12 mg/kg | 10 mg/kg
4 | O=S1(=O)c2ccc(NO)cc2Oc2cccnc21 | > 10 mg/kg | 2 mg/kg
5 | O=S1(=O)c2ccc(C(F)(F)F)cc2Oc2cccnc21 | 17 mg/kg | 1 mg/kg
6 | O=S1(=O)c2ccc(Br)cc2Oc2cccnc21 | 7 mg/kg | 15 mg/kg
7 | FC(F)(F)c1ccc2c(c1)Oc1cccnc1S2 | > 10 mg/kg | 16 mg/kg
8 | COc1ccc2c(c1)Oc1cccnc1S2 | > 10 mg/kg | > 30 mg/kg
9 | c1ccc2c(c1)Oc1cccnc1S2 | > 10 mg/kg | 8 mg/kg
10 | NS(=O)(=O)c1ccc2c(c1)Oc1cccnc1S2 | 8 mg/kg | > 30 mg/kg
11 | O=S1(=O)c2ccccc2Oc2cccnc21 | > 10 mg/kg | 12 mg/kg
12 | O=S1(=O)c2ccc(Cl)cc2Oc2cccnc21 | > 10 mg/kg | 18 mg/kg
13 | Clc1ccc2c(c1)Oc1cccnc1S2 | > 10 mg/kg | > 30 mg/kg
14 | O=[N+]([O-])c1ccc2c(c1)Oc1cccnc1S2 | 7 mg/kg | > 30 mg/kg
15 | Brc1ccc2c(c1)Oc1cccnc1S2 | > 10 mg/kg | > 30 mg/kg
